For orientation: pIC50 means the IC50 on a negative log10 scale, so that one unit is a factor of ten.

pIC50: −log10 of the molar value. Where only a bound is given, the exact number is not on record here.

For twelve molecules, IC50 results are on record in ChEMBL document CHEMBL1151846, “Cytotoxic constituents of chinese propolis” (J Nat Prod, 2009).

The test system of this assay is HeLa. Briefly: Cytotoxicity against human HeLa cells by MTT assay. It counts as functional, cell-based. In outline: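 HeLa human cervical cancer cells were tested by MTT viability assay, following a previously published protocol. Doxorubicin was run as the reference cytotoxic control. Values are reported as IC50 in µM.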
In general terms: Tetrazolium dyes change colour on reduction, which living cells bring about.
`COc1cc(O)cc2c1C(=O)C(O)C(c1ccccc1)O2` (configuration not stated) gave a negative logarithm of the IC50 (pIC50) not above 5.00.
Molecule `COc1cc(O)c(C(=O)/C=C/c2ccccc2)c2c1C[C@H](O)[C@@H](c1cc(O)cc(O)c1)O2` gave a pIC50 of 5.14.
With `COc1cc(C2Oc3c(c(OC)cc(O)c3C(=O)/C=C/c3ccccc3)CC2O)ccc1O` (configuration not stated), the pIC50 was 5.19. The pIC50 values of the last two molecules are within 0.2 log units of each other.
Molecule `COc1cc(O)c(C(=O)/C=C/c2ccccc2)c2c1C[C@@H](O)[C@H](c1cc(O)cc(O)c1)O2` had a negative logarithm of the IC50 (pIC50) of 5.15.
For `O=c1cc(-c2ccc(O)cc2)oc2cc(O)cc(O)c12` [APIGENIN], the pIC50 is not above 5.00.
As to `O=c1cc(-c2ccccc2)oc2cc(O)cc(O)c12` [CHRYSIN], the pIC50 is not above 5.00.
`O=c1c(O)c(-c2ccccc2)oc2cc(O)cc(O)c12` [GALANGIN]: the pIC50 was not above 5.00.
The figure for `COc1ccc(/C=C/C(=O)O)cc1O` [ISOFERULIC ACID] is not above 5.00.
In the case of `COc1cc(-c2oc3cc(O)cc(O)c3c(=O)c2O)ccc1O` [ISORHAMNETIN] it was not above 5.00.
In the case of `O=C1C[C@@H](c2ccccc2)Oc2cc(O)cc(O)c21` [PINOCEMBRIN], the pIC50 was not above 5.00.
Regarding `O=c1c(O)c(-c2ccc(O)c(O)c2)oc2cc(O)cc(O)c12` [QUERCETIN], the pIC50 is not above 5.00.
The molecule `COc1cc(O)c2c(=O)c(O)c(-c3ccc(O)c(O)c3)oc2c1` [RHAMNETIN] gave a pIC50 of 5.11.
